This note sets out measurements from ChEMBL document CHEMBL4602718, “Mechanism of Action of an EPAC1-Selective Competitive Partial Agonist” (J Med Chem, 2020).

Structures are written as SMILES. Activity calls are given as the source filed them. The calls are words filed in the database; no cut-off is given here.

The target in assay [1] is T1, Rap guanine nucleotide exchange factor 3 (Homo sapiens) (UniProt O95398).
T1 sequence (whole entry): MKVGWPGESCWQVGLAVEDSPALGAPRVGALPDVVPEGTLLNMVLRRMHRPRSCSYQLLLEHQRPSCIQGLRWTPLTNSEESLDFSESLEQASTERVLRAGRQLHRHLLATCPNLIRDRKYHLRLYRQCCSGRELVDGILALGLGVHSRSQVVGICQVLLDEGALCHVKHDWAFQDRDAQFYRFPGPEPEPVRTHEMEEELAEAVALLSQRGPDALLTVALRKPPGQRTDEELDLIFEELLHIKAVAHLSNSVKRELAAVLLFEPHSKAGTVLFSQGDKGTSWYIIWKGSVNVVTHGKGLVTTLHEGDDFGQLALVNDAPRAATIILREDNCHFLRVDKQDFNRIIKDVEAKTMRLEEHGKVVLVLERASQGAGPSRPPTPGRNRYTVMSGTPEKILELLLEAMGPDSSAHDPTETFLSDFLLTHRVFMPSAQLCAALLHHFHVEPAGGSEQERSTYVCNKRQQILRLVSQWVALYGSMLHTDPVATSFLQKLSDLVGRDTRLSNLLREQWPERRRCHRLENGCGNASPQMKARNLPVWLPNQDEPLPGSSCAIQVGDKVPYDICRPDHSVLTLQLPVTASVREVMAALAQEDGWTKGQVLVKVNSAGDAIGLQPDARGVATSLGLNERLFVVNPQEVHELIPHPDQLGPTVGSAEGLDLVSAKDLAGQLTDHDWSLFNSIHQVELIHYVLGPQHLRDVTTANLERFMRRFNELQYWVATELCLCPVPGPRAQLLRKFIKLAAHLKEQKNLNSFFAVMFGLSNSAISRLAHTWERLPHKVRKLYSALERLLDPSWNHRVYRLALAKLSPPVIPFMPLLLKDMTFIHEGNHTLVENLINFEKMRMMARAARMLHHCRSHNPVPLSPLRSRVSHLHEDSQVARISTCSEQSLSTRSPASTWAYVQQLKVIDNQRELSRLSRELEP
Put plainly: Binding affinity to GST-tagged human EPAC1 CNBD (149 to 318 residues)expressed in Escherichia coli BL21 (DE3) assessed as induction Intermolecular NOEs peaks in PBC and BBR residues by 15N-NOESY-HSQC NMR spectroscopy.

In assay [2] the target is T1, Rap guanine nucleotide exchange factor 3 (Homo sapiens). Put plainly: Binding affinity to GST-tagged human EPAC1 CNBD (149 to 318 residues)expressed in Escherichia coli BL21 (DE3) assessed as binding to R279 Guanidinium residue by guanidinium HSQC NMR spectroscopy. Put shortly:
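Human EPAC1 residues 149–318, wild type and R279A mutant, expressed GST-tagged in E. coli BL21(DE3) in 15N or 15N/13C M9 medium. GST tag removed by thrombin; protein purified by glutathione and anion-exchange steps. Guanidinium HSQC spectra of apo or ligand-saturated protein recorded at 700 MHz and 306 K in 50 mM Tris, 50 mM NaCl, 1 mM DTT, pH 7.6. Ligand came from a DMSO-d6 stock, with matching DMSO-d6 added to apo and cAMP-bound controls.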

Assay [3] has the same target. Put plainly: Binding affinity to GST-tagged human EPAC1 CNBD (149 to 318 residues) expressed in Escherichia coli BL21 (DE3) incubated for 30 mins by 1H,15N-HSQC NMR spectroscopy.
Assay [4] addresses T2, Rap guanine nucleotide exchange factor 3 (Homo sapiens, UniProt O95398).
T2 sequence (O95398 whole entry): T1 sequence (whole entry)
As to the kind of experiment: Binding affinity to GST-tagged human EPAC1 CNBD (149 to 318 residues) expressed in Escherichia coli BL21 (DE3) incubated for 30 mins by 8-NBD-cAMP based competitive fluorescence assay.

In assay [5] the target is T1, Rap guanine nucleotide exchange factor 3 (Homo sapiens). Put plainly: Binding affinity to GST-tagged human EPAC1 CNBD (149 to 318 residues)expressed in Escherichia coli BL21 (DE3) by STD and guanidinium HSQC NMR analysis.
The target is the same in assay [6]. As to the kind of experiment: Binding affinity to GST-tagged human EPAC1 CNBD (149 to 318 residues)expressed in Escherichia coli BL21 (DE3) assessed as induction of perturbation of allosteric network sites by CHESCA method.
The target is the same in assay [7]. Put plainly: Binding affinity to GST-tagged human EPAC1 CNBD (149 to 318 residues)expressed in Escherichia coli BL21 (DE3) assessed as compound binding to phosphate binding cassette region incubated for 30 mins by CHESPA method.
For assay [8] the target is unchanged. As to the kind of experiment: Binding affinity to GST-tagged human EPAC1 CNBD (149 to 318 residues)expressed in Escherichia coli BL21 (DE3) assessed as compound binding to cAMP-binding sites incubated for 30 mins by CHESPA method.
Assay [9] shares this target. As to the kind of experiment: Binding affinity to GST-tagged human EPAC1 CNBD (149 to 318 residues)expressed in Escherichia coli BL21 (DE3) assessed as induction of conformational changes in compound by NOESY NMR spectroscopy.
The target in assay [10] is Rap guanine nucleotide exchange factor 3 (Homo sapiens, UniProt O95398, L273W). Put plainly: Binding affinity to GST-tagged human EPAC1 L273W mutant expressed in Escherichia coli BL21 (DE3) incubated for 30 mins by 8-NBD-cAMP based competitive fluorescence assay. Put shortly: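 Competitive displacement of 8-NBD-cAMP from the L273W mutant of the 149–318 construct, titrating ligand in Tris pH 7.6 buffer. […] Percent bound 8-NBD-cAMP was plotted against total ligand and fitted to a competitive-binding cubic solution to give Kd.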

Assay [11] deals with T1, Rap guanine nucleotide exchange factor 3 (Homo sapiens). As to the kind of experiment: Binding affinity to GST-tagged human EPAC1 CNBD (149 to 318 residues)expressed in Escherichia coli BL21 (DE3) assessed as compound binding to base binding region incubated for 30 mins by CHESPA method.

Sequence of Rap guanine nucleotide exchange factor 3 (Homo sapiens, UniProt O95398, L273W) (O95398 whole entry L273W): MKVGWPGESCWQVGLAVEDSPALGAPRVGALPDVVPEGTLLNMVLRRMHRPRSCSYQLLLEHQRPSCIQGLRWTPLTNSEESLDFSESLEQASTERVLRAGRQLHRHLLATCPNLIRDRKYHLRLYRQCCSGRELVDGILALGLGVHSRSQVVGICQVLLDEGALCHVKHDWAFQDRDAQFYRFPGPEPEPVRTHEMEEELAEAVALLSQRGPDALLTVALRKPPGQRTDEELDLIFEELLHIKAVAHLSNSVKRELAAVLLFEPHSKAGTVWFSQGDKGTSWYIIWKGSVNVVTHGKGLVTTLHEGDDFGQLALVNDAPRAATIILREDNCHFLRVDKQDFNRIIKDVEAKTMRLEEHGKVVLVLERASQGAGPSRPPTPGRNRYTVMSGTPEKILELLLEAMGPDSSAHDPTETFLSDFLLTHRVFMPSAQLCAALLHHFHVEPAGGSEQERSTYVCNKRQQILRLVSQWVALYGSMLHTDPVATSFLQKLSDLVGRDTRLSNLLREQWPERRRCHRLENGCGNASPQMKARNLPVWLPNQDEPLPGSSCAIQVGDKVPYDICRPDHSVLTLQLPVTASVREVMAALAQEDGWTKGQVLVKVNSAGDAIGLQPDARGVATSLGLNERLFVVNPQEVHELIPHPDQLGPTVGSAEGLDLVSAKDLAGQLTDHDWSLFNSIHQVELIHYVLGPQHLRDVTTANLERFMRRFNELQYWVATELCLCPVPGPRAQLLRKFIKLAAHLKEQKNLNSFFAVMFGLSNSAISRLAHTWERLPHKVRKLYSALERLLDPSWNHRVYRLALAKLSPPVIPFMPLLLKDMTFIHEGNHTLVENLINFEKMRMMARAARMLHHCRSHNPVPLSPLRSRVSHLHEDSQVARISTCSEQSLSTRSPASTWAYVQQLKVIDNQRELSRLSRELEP

`COc1ccc(S(=O)(=O)NC(=O)COc2ccc3ccccc3c2)c(OC)c1`: the result in assay [1] was Active.

For the molecule `COc1ccc(OC)c(S(=O)(=O)NC(=O)COc2ccc3ccccc3c2)c1`, the result in [1] was Active.

For `Nc1ncnc2c1ncn2[C@@H]1O[C@@H]2CO[P@@](O)(=S)O[C@H]2[C@H]1O`, the result in assay [2] was Active.

Turning to `Cc1ccc(S(=O)(=O)NC(=O)COc2ccc3ccccc3c2)c(C)c1`, the result in assay [3], in assay [5], in assay [1], in assay [6], in [7] and in assay [8] was Active. For the same molecule, the result in assay [9], in [2] and in assay [11] was Active. The figures for the Kd in assay [4] and in [10] were 6.6 µM and 4.9 µM, respectively.

`COc1ccc(S(=O)(=O)NC(=O)COc2ccc3ccccc3c2)cc1OC`: the result in [1] was Active.
